Test results taken from ChEMBL document CHEMBL4257520, “Design, synthesis and bioactivity investigation of tetrandrine derivatives as potential anti-cancer agents” (Medchemcomm, 2018).
Active and inactive are the calls of the source. The calls are words filed in the database; no cut-off is given here.

Legend:
HEL = experiment: Antiproliferative activity against HEL cells after 48 hrs by MTT assay; type: functional, cell-based; conditions: Homo sapiens
How it was run: (§1)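 MTT assay on human cancer lines held at 37 °C, 95% humidity, 5% CO2. Cells were exposed to compounds at 20.0–0.5 μM for 48 h, then washed twice with PBS. MTT (5 mg mL–1 in PBS) was added for 4 h at 37 °C, the formazan was dissolved in DMSO, and A490 was read. IC50 comes from replicate wells over three independent experiments.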

K562 = experiment: Antiproliferative activity against human K562 cells after 48 hrs by MTT assay; type: functional, cell-based; conditions: K562, 48 h; how it was run: as §1
PC-3 = experiment: Antiproliferative activity against human PC3 cells after 48 hrs by MTT assay; type: functional, cell-based; conditions: PC-3, 48 h; how it was run: as §1
[1] = Antiproliferative activity against human WM9 cells after 48 hrs by MTT assay; type: functional, cell-based; conditions: WM9, 48 h; how it was run: as §1
MDA-MB-231 [2] = experiment: Antiproliferative activity against human MDA-MB-231 cells after 48 hrs by MTT assay; type: functional, cell-based; conditions: MDA-MB-231, 48 h; how it was run: as §1
L02 = experiment: Cytotoxicity against human HL7702 cells after 48 hrs by MTT assay; type: cell-based; conditions: L02, 48 h
How it was run: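 Normal human liver HL7702 cells were assessed by MTT assay, with formazan absorbance as the read-out, to give an IC50 for cytotoxicity.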

MDA-MB-231 [3] = experiment: Induction of apoptosis in human MDA-MB-231 cells assessed as live cells at 2.5 uM after 24 hrs by Annexin V-FITC/propidium iodide staining based flow cytometry (reference value: 95.7%); type: functional
MDA-MB-231 [4] = experiment: Induction of apoptosis in human MDA-MB-231 cells assessed as early apoptotic cells at 2.5 uM after 24 hrs by Annexin V-FITC/propidium iodide staining based flow cytometry (reference value: 2.1%); type: functional
MDA-MB-231 [5] = experiment: Induction of apoptosis in human MDA-MB-231 cells assessed as late apoptotic cells at 2.5 uM after 24 hrs by Annexin V-FITC/propidium iodide staining based flow cytometry (reference value: 1.9%); type: functional
MDA-MB-231 [6] = experiment: Induction of apoptosis in human MDA-MB-231 cells assessed as necrotic cells at 2.5 uM after 24 hrs by Annexin V-FITC/propidium iodide staining based flow cytometry (reference value: 0.3%); type: functional
MDA-MB-231 [7] = experiment: Induction of apoptosis in human MDA-MB-231 cells assessed as live cells at 1.25 uM after 24 hrs by Annexin V-FITC/propidium iodide staining based flow cytometry (reference value: 95.7%); type: functional
MDA-MB-231 [8] = experiment: Induction of apoptosis in human MDA-MB-231 cells assessed as early apoptotic cells at 1.25 uM after 24 hrs by Annexin V-FITC/propidium iodide staining based flow cytometry (reference value: 2.1%); type: functional
MDA-MB-231 [9] = experiment: Induction of apoptosis in human MDA-MB-231 cells assessed as late apoptotic cells at 1.25 uM after 24 hrs by Annexin V-FITC/propidium iodide staining based flow cytometry (reference value: 1.9%); type: functional
MDA-MB-231 [10] = experiment: Induction of apoptosis in human MDA-MB-231 cells assessed as necrotic cells at 1.25 uM after 24 hrs by Annexin V-FITC/propidium iodide staining based flow cytometry (reference value: 0.3%); type: functional
MDA-MB-231 [11] = experiment: Induction of apoptosis in human MDA-MB-231 cells after 24 hrs by Annexin V-FITC/propidium iodide staining based flow cytometry; type: functional, cell-based
MDA-MB-231 [12] = experiment: Induction of apoptosis in human MDA-MB-231 cells assessed as increase in Bax expression at 2.5 uM after 24 hrs by Western blot analysis; type: functional, cell-based
How it was run: (§2)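 MDA-MB-231 cells were treated at 2.5 μM for 24 h and lysed in RIPA buffer. Protein was resolved on 10% SDS-PAGE, transferred to PVDF, and blocked in 5% BSA for 2 h at RT. Primary antibodies were applied overnight at 4 °C and HRP-conjugated secondary antibodies for 2 h at RT. Bands were detected by ECL, with β-actin as the loading reference.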

MDA-MB-231 [13] = experiment: Induction of apoptosis in human MDA-MB-231 cells assessed as increase in cleaved PARP expression at 2.5 uM after 24 hrs by Western blot analysis; type: functional, cell-based; how it was run: as §2
MDA-MB-231 [14] = experiment: Induction of apoptosis in human MDA-MB-231 cells assessed as decrease in Bcl-xl expression at 2.5 uM after 24 hrs by Western blot analysis; type: functional, cell-based; how it was run: as §2
MDA-MB-231 [15] = experiment: Induction of apoptosis in human MDA-MB-231 cells assessed as decrease in Bcl2 expression at 2.5 uM after 24 hrs by Western blot analysis; type: functional, cell-based; how it was run: as §2

## COc1cc(NS(=O)(=O)c2ccc3ccccc3c2)c2cc1Oc1ccc(cc1)C[C@H]1c3cc(c(OC)cc3CCN1C)Oc1c(OC)c(OC)cc3c1[C@H](C2)N(C)CC3
HEL
  IC50: 2.33 µM
K562
  IC50: 1.68 µM
PC-3
  IC50: 3.96 µM
[1]
  IC50: 4.74 µM
MDA-MB-231 [2]
  IC50: 1.18 µM
L02
  IC50: 14.4 µM
MDA-MB-231 [3]
  Activity: 42.6%
MDA-MB-231 [4]
  Activity: 28.6%
MDA-MB-231 [5]
  Activity: 27.2%
MDA-MB-231 [6]
  Activity: 1.5%
MDA-MB-231 [7]
  Activity: 85.9%
MDA-MB-231 [8]
  Activity: 3.8%
MDA-MB-231 [9]
  Activity: 9.6%
MDA-MB-231 [10]
  Activity: 0.7%
MDA-MB-231 [11]
  Activity: Dose-dependent effect
MDA-MB-231 [12]
  Activity: Active
MDA-MB-231 [13]
  Activity: Active
MDA-MB-231 [14]
  Activity: Active
MDA-MB-231 [15]
  Activity: Active
